# High-throughput results from PubChem BioAssay.
# TCR CD3 inh – human TCR-CD3 binding inhibition; AID 651800; 360,000 tested, 0.37% active; TAMRA-labeled TCR probe fluorescence, biochemical; inhibition, % at 9.4 µM; in the data active = inhibition above about 19%;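 also: recombinant mutant TCR 2C K166C tagged with TAMRA read by polarization; 0% = receptor in buffer alone and 100% = receptor with positive control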
# DDE Tn7 FP inh – DD(E)-Tn7 binding inhibition, primary FP screen. 370,000 tested, 0.13% active. FP displacement of FITC-Tn7 peptide from fibrin DD(E); 0% = median of compound wells per plate. inhibition, % at 8.3 µM. P02675;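 active = inhibition above the mean of compounds falling within the control limits plus 3 SD of them, cut at about 14% in these data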;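 also: 0% = plate median of compound wells and 100% = 10 µM Aha-Tn7 peptide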
# Target sequence (P02675 whole entry, looked up): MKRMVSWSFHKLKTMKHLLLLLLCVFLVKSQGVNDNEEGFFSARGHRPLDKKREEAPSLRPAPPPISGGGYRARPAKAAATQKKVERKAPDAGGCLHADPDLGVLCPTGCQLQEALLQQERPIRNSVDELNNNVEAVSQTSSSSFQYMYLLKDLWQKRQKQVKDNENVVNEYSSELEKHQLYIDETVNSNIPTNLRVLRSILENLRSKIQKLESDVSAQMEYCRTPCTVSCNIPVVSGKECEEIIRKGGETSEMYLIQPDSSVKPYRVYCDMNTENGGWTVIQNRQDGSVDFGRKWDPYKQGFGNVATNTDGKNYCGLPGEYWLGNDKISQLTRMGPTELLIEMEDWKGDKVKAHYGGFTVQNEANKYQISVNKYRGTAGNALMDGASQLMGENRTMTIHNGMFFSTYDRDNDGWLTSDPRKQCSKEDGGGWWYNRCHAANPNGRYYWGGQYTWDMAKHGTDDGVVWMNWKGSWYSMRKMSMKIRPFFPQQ
#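 Test system: human clot-derived fibrin DD(E) complex / Quantity: 2 µM final DD(E) protein / Incubation: 10 min plus 3 h, room temperature / Measured by: fluorescence polarization / Benchmarks: high control of 10 µM Aha-Tn7 peptide / Replicates: singlicate testing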
# SIAE inh – inhibitors of human sialic acid acetylesterase SIAE; Q9HAT2; SIAE FP-Rh probe binding, fluorescence polarization; inhibition, % at 9.66 µM; 370,000 tested, 0.69% active;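 active = inhibition above a cutoff: mean of compounds within the control limits plus 3 SD of those, cut at about 17% in these data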;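 also: 0% = plate median of compound wells and 100% = probe without SIAE protein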
# ABHD4 inh – inhibits mouse alpha/beta hydrolase domain 4. Q8VD66. purified mABHD4, FP-Rh probe fluorescence polarization. inhibition, % at 8.92 µM. 370,000 tested, 0.54% active. AID 720543;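 active = inhibition exceeding the mean over every tested compound plus 3 SD, cut at about 30% in these data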;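 also: 0% = plate median of compound wells and 100% = S159A mutant with DMSO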
#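 assay system = mABHD4 protein | compound dosing = single nominal dose of 8.92 µM, 0.89% DMSO final | read-out basis = percent inhibition of probe binding, normalized to plate controls | schedule = Enzyme–compound pre-incubation 45 min, then probe 60 min, both 25 °C | detection = fluorescence polarization, excitation 525 nm, emission 598 nm, BODIPY TMR filters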
# Tn6 DDE FP – disrupts Tn6 cyclic peptide binding to fibrin D-Dimer-E complex. P02675. Fibrin DD(E) TRITC-Tn6 fluorescence polarization displacement. inhibition, % at 8.3 µM. 370,000 tested, 0.21% active. AID 720509;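 active = inhibition above a per-campaign cutoff: mean of compounds within control limits plus 3 SD, cut at about 15% in these data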;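 also: 0% = median of all compound wells on the plate and 100% = blocking peptide control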
# HTRA1 inh – blocks human HTRA1 serine peptidase; Q92743; recombinant HTRA1, FP-rhodamine activity-based probe, fluorescence polarization; 340,000 tested, 0.5% active; inhibition, % at 5.96 µM; AID 504803; in the data active = inhibition above about 36%;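 also: 0% = enzyme with DMSO and 100% = wells lacking enzyme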
# HTRA1 conf – confirmation of human HTRA1 inhibitors | shares compounds with HTRA1 inh | recombinant HTRA1, FP-rhodamine activity-based probe, fluorescence polarization | inhibition, % at 5.96 µM | 1,600 tested, 66% active | AID 540248;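 active = mean inhibition over three repeats above a set limit taken from the earlier primary screen, cut at about 37% in these data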;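 also: 0% = HTRA1 with DMSO and 100% = wells lacking HTRA1; inhibitors block probe binding so polarization drops and inhibition rises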
# * hit, by the source's call; x = not tested or not shown; + = active, no number. Only some compounds are listed: those with a hit (about 1.8% of all), similar ones and a draw of the others.
SMILES,TCR CD3 inh,DDE Tn7 FP inh,SIAE inh,ABHD4 inh,Tn6 DDE FP,HTRA1 inh,HTRA1 conf
O=C([C@@H]1C[C@H]1c1ccccc1)N1CCC(Oc2cccnc2)CC1,x,2,6,2,-3,x,x
COc1cccc(C2Nc3c(F)cc(Br)cc3C3C=CCC32)c1OC (stereo not drawn),2,-2,2,1,-3,44*,-19
Cc1cc(C)cc(-n2c(C)c3c(C)nnc(C)c3c2C)c1,5,-7,4,-6,2,40*,12
Cc1cc2c(N=O)c(NO)ccc2[nH]1,x,x,x,x,x,40*,74*
CC(=O)Oc1cc(C(=O)OCC(=O)NC23CC4CC(CC(C4)C2)C3)cc(OC(C)=O)c1OC(C)=O,49*,0,10,24,2,66*,75*
Cc1cccc(NC(=O)COc2coc(CN3CCN(c4ccccc4)CC3)cc2=O)c1C,6,2,-3,2,-2,57*,10
O=C(COc1ccccc1)Nc1nc2cc3c(cc2s1)OCCO3,6,-1,-22,-13,13,3,x
COc1ccc(C)cc1Cn1nnc2ccccc21,-8,-3,1,-3,0,-2,x
Cc1ccccc1NC(=O)N(C)[C@H]1C[C@H]2c3[nH]c4c(-c5ccccc5)cccc4c3CCN2C[C@H]1[C@H](C)O,x,5,0,15,-3,x,x
Clc1cc2cccnc2c2ccccc12,-8,0,0,7,8,-2,x
Oc1ccc(-c2nc3ccc4ccccc4c3c3c2CCC3)cc1O,-3,-4,-2,15,-9,41*,56*
CC(=O)N1CCN(c2ccc(NCc3ccc(-c4ccc(Br)cc4)o3)cc2)CC1,2,4,8,29,-6,44*,19
N#C/C(=C\c1cccnc1)C(=O)Nc1ccc(C(=O)O)cc1,1,-7,-3,-6,-14,4,x
Cc1ccc(S(=O)(=O)NC(=O)Nc2ccc(N(C)C)cc2)cc1,6,-1,5,25,-3,44*,45*
COc1c(-c2ccc(O)c(O)c2)oc2cc(O)cc(O)c2c1=O,16,3,2,21,-12,37*,48*
CN(C)c1ccc(NC(=O)Cn2cc3c(n2)CCCC3)cc1,-9,-1,3,5,-10,44*,59*
O=C1/C(=C\c2cccc(O)c2O)SC(=S)N1Cc1ccccc1,-2,-1,-6,13,1,54*,65*
Fc1ccc(NC(=S)NNc2ncc(C(F)(F)F)cc2Cl)c(F)c1,11,5,5,7,-15,46*,69*
C=CCn1c(C)cc(-c2csc(N)n2)c1C,1,0,8,20,3,60*,31
COc1ccc(OC)c(/C=N/NC(=O)CCc2ccc(O)c(O)c2)c1,5,-7,-2,12,-12,53*,79*
O=C(Oc1c(CN2CCOCC2)cc(Cl)c2cccnc12)c1cccs1,-8,-2,9,7,-7,44*,11
COc1ccc2ccccc2c1C=Nn1c(-c2n[nH]c3c2CCC3)n[nH]c1=S,x,-1,0,-3,2,x,x
CCOC(=O)[C@]12CCCCC/C=C\1N(Cc1ccc(OC)cc1)C(=O)[C@H]2CC(=O)NCCCCc1ccccc1,x,2,2,-9,-2,x,x
Oc1c(Cl)cc(Cl)c2cccnc12,-3,-4,23*,11,5,48*,56*
COC(=O)C1=NN(C(=O)c2cccc(Br)c2)C(O)(c2ccc(Cl)cc2)C1 (stereo not drawn),4,-7,3,9,-5,66*,65*
SMILES,TCR CD3 inh,DDE Tn7 FP inh,SIAE inh,ABHD4 inh,Tn6 DDE FP,HTRA1 inh,HTRA1 conf
CC(=O)NC(C)c1cc(Cl)c2cccnc2c1O (stereo not drawn),-1,7,1,4,2,41*,52*
Fc1ccc(-[n+]2nc(Nc3ccccc3)sc2-c2c(Cl)cccc2Cl)cc1,-2,-3,-7,7,-7,6,x
CC(C)C(C#CC1CC1)NCc1ccc2c(c1)OCO2 (stereo not drawn),x,4,-2,2,5,x,x
NC(=O)c1ncn([C@@H]2O[C@H](C(=O)N[C@H](Cc3ccccc3)C(=O)O)[C@@H](O)[C@H]2O)n1,-8,3,7,6,12,x,x
COC(=O)[C@]1(C#N)CC(=O)N(Cc2ccc(Cl)cc2)[C@@H]1c1ccc(OC)cc1,x,-5,1,-2,-1,x,x
COc1ccc(OC)c(N/C(C)=C/C(=O)c2ccccc2)c1,4,-3,7,1,2,7,x
O=[N+]([O-])c1cc(Cc2ccccc2)cc(C=Nc2ccc(N3CCOCC3)cc2)c1O,x,x,x,x,x,29,x
COc1ccc2c(c1)CNC2CS(=O)(=O)NCCc1ccccc1 (stereo not drawn),x,-3,-3,-2,1,x,x
COc1ccc2ccccc2c1/C=N/NC(=O)c1ccc(C)nc1,0,-3,-2,-9,-8,-1,x
COc1ccc(CNS(=O)(=O)/C=C/c2ccccc2CNC(=O)OC(C)(C)C)cc1,x,-3,6,-3,-3,x,x
CN(C)c1ccc(N=Cc2cccn2C)cc1,14,4,15,35*,9,42*,7
CCOC(=O)C1Nc2ccc(OC(F)(F)F)cc2C2C=CCC12 (stereo not drawn),-1,1,6,11,4,58*,55*
Oc1c(N=Nc2ccc(F)cc2)ccc2ccccc12,-9,1,6,12,-4,6,x
COc1ccc(S(=O)(=O)/N=C2\C=C(Nc3ccc(O)cc3)C(=O)c3ccccc32)cc1,0,-5,40*,75*,-6,84*,+
O=C(NC(c1ccccc1)c1cc(Cl)c2cccnc2c1O)c1cccnc1 (stereo not drawn),-7,-6,-2,6,-5,x,x
COC(=O)C1=C(C)NC(=O)/C1=C\c1cc(C)n(-c2cccc(C)c2)c1C,3,2,5,22,7,52*,38*
CCCCC(CC)CN=C(N)NC(N)=NCCCCCCN=C(N)NC(N)=NCC(CC)CCCC (stereo not drawn),x,x,x,x,x,55*,93*
O=C(CSc1nc2ccccc2o1)N/N=C/c1ccccc1,4,4,6,7,13,16,x
O=C(CN1C(=O)/C(=C/c2ccccc2)SC1=S)NNC(=O)c1ccccc1O,18,-3,2,-1,-11,55*,42*
O=C(Nc1nc(-c2ccccc2)cs1)c1ccc(=O)[nH]c1,-2,-1,-4,-18,-2,-16,x
